From ChEMBL document CHEMBL1141657, “Synthesis, structure elucidation and identification of antitumoural properties of novel fused 1,2,4-triazine aryl derivatives” (Eur J Med Chem, 2008)

Tests used:
[1] = Growth inhibition of HSF cells assessed as BrdU incorporation at 174.6 uM after 72 hrs by spectrophotometry; format: cell-based; details: human
Summary of the method: (§1)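 Cells were seeded at 10⁴ cells/mL and preincubated. Compounds were dissolved in DMSO and added at two fixed concentrations, then incubated for 72 h. End-point was BrdU labelling with ELISA detection, read spectrophotometrically. Result is % growth inhibition versus untreated controls. Triplicates.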

[2] = Cytotoxicity against HSF cells assessed as cell viability at 1 uM after 24 hrs by MTT assay relative to control; format: cell-based; details: human, read-out: Activity
Summary of the method: (§2)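 Normal human skin fibroblasts (HSF, primary line) were exposed to DMSO-dissolved compound for 24 h. Viability was read by MTT tetrazolium reduction and expressed against untreated control set at 100%.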

[3] = Cytotoxicity against HSF cells assessed as cell viability at 50 uM after 24 hrs by MTT assay relative to control; format: cell-based; details: human, read-out: Activity; summary of the method: as §2
Jurkat [4] = test: Cytotoxicity against human Jurkat cells assessed as cell viability at 50 uM after 24 hrs by MTT assay relative to control; format: functional; details: read-out: Activity
Summary of the method: (§3)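 Jurkat T-cell leukaemia line grown in RPMI 1640 with 10% FBS, 2 mM L-glutamine and gentamycin at 37 °C, 5% CO2, kept in log phase. Compounds were dissolved in DMSO and applied for 24 h. Cells were washed in HEPES-buffered medium (pH 7.4) and given MTT at 0.5 mg/mL for 45 min at 37 °C. Formazan was dissolved in DMSO and read at 570 nm. Viability is % of control, from three independent measurements.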

[5] = Growth inhibition of african green monkey Vero cells assessed as BrdU incorporation at 174.6 uM after 72 hrs by spectrophotometry; format: cell-based; details: chlorocebus sabaeus, read-out: GI; summary of the method: as §1
Jurkat [6] = test: Cytotoxicity against human Jurkat cells assessed as cell viability at 1 uM after 24 hrs by MTT assay relative to control; format: functional; details: read-out: Activity; summary of the method: as §3
SiHa [7] = test: Growth inhibition of human SiHa cells assessed as BrdU incorporation at 34.9 uM after 72 hrs by spectrophotometry; format: functional; details: read-out: GI; summary of the method: as §1
Jurkat [8] = test: Cytotoxicity against human Jurkat cells assessed as cell viability at 100 uM after 24 hrs by MTT assay relative to control; format: functional; details: read-out: Activity; summary of the method: as §3
[9] = Growth inhibition of human LS180 cells assessed as BrdU incorporation at 174.6 uM after 72 hrs by spectrophotometry; format: functional; details: LS180, 72 h, read-out: GI; summary of the method: as §1
[10] = Growth inhibition of human LS180 cells assessed as BrdU incorporation at 34.9 uM after 72 hrs by spectrophotometry; format: functional; details: LS180, 72 h, read-out: GI; summary of the method: as §1
T47D [11] = test: Growth inhibition of human T47D cells assessed as BrdU incorporation at 174.6 uM after 72 hrs by spectrophotometry; format: functional; details: read-out: GI
Summary of the method: (§4)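 Each cell line was seeded at 10⁴ cells per mL and preincubated. Test agents were dissolved in DMSO, added at two examined concentrations (10 and 50 per mL by mass), and incubated for 72 h. The end-point was BrdU labeling and detection kit III read on an ELISA reader. Percent growth inhibition was calculated against untreated controls, in triplicate.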

SiHa [12] = test: Growth inhibition of human SiHa cells assessed as BrdU incorporation at 174.6 uM after 72 hrs by spectrophotometry; format: functional; details: read-out: GI; summary of the method: as §1
[13] = Cytotoxicity against HSF cells assessed as cell viability at 100 uM after 24 hrs by MTT assay relative to control; format: cell-based; details: human, read-out: Activity; summary of the method: as §2
Vero [14] = test: Growth inhibition of african green monkey Vero cells assessed as BrdU incorporation at 34.9 uM after 72 hrs by spectrophotometry; format: cell-based; details: chlorocebus sabaeus; summary of the method: as §1
[15] = Growth inhibition of HSF cells assessed as BrdU incorporation at 34.9 uM after 72 hrs by spectrophotometry; format: cell-based; details: human, read-out: GI; summary of the method: as §1
T47D [16] = test: Growth inhibition of human T47D cells assessed as BrdU incorporation at 34.9 uM after 72 hrs by spectrophotometry; format: functional; details: read-out: GI; summary of the method: as §4
Jurkat [17] = test: Cytotoxicity against human Jurkat cells assessed as decrease in cell viability after 24 hrs by MTT assay; format: functional, cell-based
Summary of the method: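 Jurkat cells grown in RPMI 1640/10% FBS at 37 °C, 5% CO2, with 24 h exposure to DMSO-dissolved compound. Read-out was MTT reduction: 0.5 mg/mL in HEPES-buffered medium for 45 min, formazan in DMSO, absorbance at 570 nm. IC50 was taken from 24 h dose–survival curves.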

[18] = Growth inhibition of human LS180 cells assessed as BrdU incorporation at 36.7 uM after 72 hrs by spectrophotometry; format: functional; details: LS180, 72 h, read-out: GI; summary of the method: as §1
T47D [19] = test: Growth inhibition of human T47D cells assessed as BrdU incorporation at 36.7 uM after 72 hrs by spectrophotometry; format: functional; details: read-out: GI; summary of the method: as §4
[20] = Growth inhibition of human LS180 cells assessed as BrdU incorporation after 72 hrs by spectrophotometry; format: functional, cell-based; details: LS180, 72 h
Summary of the method: (§5)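 Cancer cells were seeded at 10⁴ cells/mL, preincubated, then exposed for 72 h to DMSO-dissolved compound. Growth was read by BrdU labelling with ELISA spectrophotometry. IC50 was taken from 72 h dose–survival curves. Triplicates.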

[21] = Growth inhibition of human LS180 cells assessed as BrdU incorporation at 183.6 uM after 72 hrs by spectrophotometry; format: functional; details: LS180, 72 h, read-out: GI; summary of the method: as §1
[22] = Growth inhibition of HSF cells assessed as BrdU incorporation at 183.6 uM after 72 hrs by spectrophotometry; format: cell-based; details: human, read-out: GI; summary of the method: as §1
[23] = Growth inhibition of african green monkey Vero cells assessed as BrdU incorporation at 183.6 uM after 72 hrs by spectrophotometry; format: cell-based; details: chlorocebus sabaeus, read-out: GI; summary of the method: as §1
Vero [24] = test: Growth inhibition of african green monkey Vero cells assessed as BrdU incorporation at 36.7 uM after 72 hrs by spectrophotometry; format: cell-based; details: chlorocebus sabaeus; summary of the method: as §1
T47D [25] = test: Growth inhibition of human T47D cells assessed as BrdU incorporation after 72 hrs by spectrophotometry; format: functional, cell-based; summary of the method: as §5
[26] = Growth inhibition of HSF cells assessed as BrdU incorporation at 36.7 uM after 72 hrs by spectrophotometry; format: cell-based; details: human, read-out: GI; summary of the method: as §1
SiHa [27] = test: Growth inhibition of human SiHa cells assessed as BrdU incorporation at 183.6 uM after 72 hrs by spectrophotometry; format: functional; details: read-out: GI; summary of the method: as §1
SiHa [28] = test: Growth inhibition of human SiHa cells assessed as BrdU incorporation at 36.7 uM after 72 hrs by spectrophotometry; format: functional; details: read-out: GI; summary of the method: as §1
Mus musculus = test: Neurotoxicity in ip dosed Swiss albino mouse assessed as impair in motor coordination at 0.1 LD50 concentration by rotarod test; format: toxicity, organism-based; details: in vivo
Summary of the method: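 Male Albino Swiss mice (20-25 g), housed 8-10 per cage at 20 ± 1 °C on a 12/12 h light-dark cycle with food and water ad libitum. Randomized groups of 10. Compound given i.p. as a suspension in 3% Tween 80 at 10 mL kg^-1; controls received the same volume of vehicle. Tests run 8 a.m.-3 p.m.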

T47D [29] = test: Growth inhibition of human T47D cells assessed as BrdU incorporation at 183.6 uM after 72 hrs by spectrophotometry; format: functional; details: read-out: GI; summary of the method: as §4
SiHa [30] = test: Growth inhibition of human SiHa cells assessed as BrdU incorporation after 72 hrs by spectrophotometry; format: functional, cell-based; summary of the method: as §5
SiHa [31] = test: Growth inhibition of human SiHa cells assessed as BrdU incorporation at 31.2 uM after 72 hrs by spectrophotometry; format: functional; details: read-out: GI
[32] = Growth inhibition of HSF cells assessed as BrdU incorporation at 31.2 uM after 72 hrs by spectrophotometry; format: cell-based; details: human, read-out: GI
[33] = Growth inhibition of african green monkey Vero cells assessed as BrdU incorporation at 155.9 uM after 72 hrs by spectrophotometry; format: cell-based; details: chlorocebus sabaeus, read-out: GI
[34] = Growth inhibition of human LS180 cells assessed as BrdU incorporation at 31.2 uM after 72 hrs by spectrophotometry; format: functional; details: LS180, 72 h, read-out: GI
[35] = Growth inhibition of human LS180 cells assessed as BrdU incorporation at 155.9 uM after 72 hrs by spectrophotometry; format: functional; details: LS180, 72 h, read-out: GI
T47D [36] = test: Growth inhibition of human T47D cells assessed as BrdU incorporation at 155.9 uM after 72 hrs by spectrophotometry; format: functional; details: read-out: GI
Vero [37] = test: Growth inhibition of african green monkey Vero cells assessed as BrdU incorporation at 31.2 uM after 72 hrs by spectrophotometry; format: cell-based; details: chlorocebus sabaeus
T47D [38] = test: Growth inhibition of human T47D cells assessed as BrdU incorporation at 31.2 uM after 72 hrs by spectrophotometry; format: functional; details: read-out: GI
SiHa [39] = test: Growth inhibition of human SiHa cells assessed as BrdU incorporation at 155.9 uM after 72 hrs by spectrophotometry; format: functional; details: read-out: GI
[40] = Growth inhibition of HSF cells assessed as BrdU incorporation at 155.9 uM after 72 hrs by spectrophotometry; format: cell-based; details: human, read-out: GI

Structure (SMILES)	viability at 24 h, 1 µM [2] [%]	viability at 24 h, 50 µM [3] [%]	viability at 50 µM (Jurkat [4]) [%]	viability at 1 µM (Jurkat [6]) [%]	viability at 100 µM (Jurkat [8]) [%]	viability at 24 h, 100 µM [13] [%]	other results
Cc1ccc(N2CCn3c2nnc(C(=O)NN)c3=O)cc1	109	111	87	93	79	95	growth inhibition (GI) [1]: 0%; inhibition at 72 h, 174.6 µM [5]: 0%; inhibition of growth at 34.9 µM (SiHa [7]): 11%; inhibition of growth at 174.6 µM [9]: 14%; inhibition of growth at 34.9 µM [10]: 0%; inhibition of growth at 174.6 µM (T47D [11]): 8%; inhibition of growth at 174.6 µM (SiHa [12]): 9%; growth inhibition (GI) (Vero [14]): 2%; inhibition at 72 h, 34.9 µM [15]: 0%; inhibition of growth at 34.9 µM (T47D [16]): 5%
CCOC(=O)c1nnc2n(c1=O)CCN2c1ccc(C)cc1	91	87	89	83	93	82	–
CCOC(=O)c1nnc2n(c1=O)CCN2c1ccccc1	91.6	98.1	103	82	105	77.1	–
NNC(=O)c1nnc2n(c1=O)CCN2c1ccccc1	82	83	82	89	33	82	IC50 (Jurkat [17]): 85.5 µM; inhibition of growth at 36.7 µM [18]: 0%; inhibition of growth at 36.7 µM (T47D [19]): 4%; IC50 [20]: > 100 µM; inhibition of growth at 183.6 µM [21]: 15%; inhibition at 72 h, 183.6 µM [22]: 20%; inhibition at 72 h, 183.6 µM [23]: 0%; growth inhibition (GI) (Vero [24]): 2%; IC50 (T47D [25]): > 100 µM; inhibition at 72 h, 36.7 µM [26]: 16%; inhibition of growth at 183.6 µM (SiHa [27]): 0%; inhibition of growth at 36.7 µM (SiHa [28]): 0%; Activity (Mus musculus): Non-toxic; inhibition of growth at 183.6 µM (T47D [29]): 9%; IC50 (SiHa [30]): > 100 µM
CCOC(=O)c1nnc2n(c1=O)CCN2c1cccc(Cl)c1	104	103	111	114	107	98	inhibition of growth at 31.2 µM (SiHa [31]): 41%; inhibition at 72 h, 31.2 µM [32]: 16%; inhibition at 72 h, 155.9 µM [33]: 25%; inhibition of growth at 31.2 µM [34]: 30%; inhibition of growth at 155.9 µM [35]: 35%; inhibition of growth at 155.9 µM (T47D [36]): 41%; growth inhibition (GI) (Vero [37]): 20%; inhibition of growth at 31.2 µM (T47D [38]): 26%; inhibition of growth at 155.9 µM (SiHa [39]): 52%; inhibition at 72 h, 155.9 µM [40]: 17%
CCOC(=O)c1nnc2n(c1=O)CCN2c1ccc(OC)cc1	104	100	110	118	110	97	–
CCOC(=O)c1nnc2n(c1=O)CCN2c1ccc(Cl)c(Cl)c1	102	84	28	91	23	85	IC50 (Jurkat [17]): 32.2 µM; IC50 [20]: > 100 µM; IC50 (T47D [25]): > 100 µM; Activity (Mus musculus): Non-toxic; IC50 (SiHa [30]): > 100 µM
